The source of these data is ChEMBL document CHEMBL3804803, “Pyrrolopyrimidine Derivatives as Novel Inhibitors of Multidrug Resistance-Associated Protein 1 (MRP1, ABCC1)” (J Med Chem, 2016).

One may read the inhibition as the change of the read-out against control, counted positive when it falls. By GI50 is commonly meant the concentration giving 50% growth inhibition. Broadly, the pIC50 is the IC50 on a negative log10 scale, so that one unit is a factor of ten.

pIC50: −log10 of the molar value.

For one data set, the species on record is Homo sapiens. The experiment in a line: Inhibition of P-gp (unknown origin) at 10 uM after 30 mins by calcein AM accumulation assay.
The target in data set [1] is T1, Multidrug resistance-associated protein 1 (Homo sapiens, UniProt P33527). The conditions noted are these: h69ar, 72 h, 5 µM.
The next data set has as its target T2, BCRP (ABCG2) (Homo sapiens, UniProt Q9UNQ0).
T2 sequence (Q9UNQ0 whole entry): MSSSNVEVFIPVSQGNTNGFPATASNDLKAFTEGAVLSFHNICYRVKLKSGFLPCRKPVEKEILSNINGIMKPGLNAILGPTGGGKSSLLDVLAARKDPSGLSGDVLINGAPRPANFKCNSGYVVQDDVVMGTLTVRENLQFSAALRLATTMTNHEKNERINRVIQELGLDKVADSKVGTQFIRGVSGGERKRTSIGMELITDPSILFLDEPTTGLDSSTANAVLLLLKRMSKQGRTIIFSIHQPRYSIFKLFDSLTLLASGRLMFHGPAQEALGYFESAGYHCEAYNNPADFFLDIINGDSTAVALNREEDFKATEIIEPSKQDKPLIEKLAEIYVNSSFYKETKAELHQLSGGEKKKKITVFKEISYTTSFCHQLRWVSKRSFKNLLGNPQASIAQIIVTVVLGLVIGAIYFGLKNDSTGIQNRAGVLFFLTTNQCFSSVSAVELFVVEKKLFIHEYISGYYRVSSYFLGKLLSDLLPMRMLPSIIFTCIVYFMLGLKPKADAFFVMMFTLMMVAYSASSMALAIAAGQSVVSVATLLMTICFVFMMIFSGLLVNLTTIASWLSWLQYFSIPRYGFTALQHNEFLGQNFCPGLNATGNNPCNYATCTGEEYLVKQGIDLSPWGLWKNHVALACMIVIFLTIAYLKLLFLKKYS
In words: Inhibition of BCRP (unknown origin) expressed in MDCK2 cells assessed as pheophorbide A accumulation at 10 uM preincubated for 20 mins measured after 120 mins by flow cytometry. Type of data set: cell-based, MDCK-II. The conditions noted are these: MDCK2 cells expressing BCRP, probe pheophorbide A. Summed up:
(§1)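 MDCK II BCRP cells (GFP detected in FL1 to monitor BCRP expression), about 45,000 per well. Preincubated 20 min at 37 °C, 5% CO2 with compound (1–100 µM solutions, 20 µL into 200 µL final volume). Pheophorbide A added (20 µL of 5 µM solution) for 120 min to reach steady state. Cells resuspended, then flow cytometry: 488 nm excitation, FL3 ≥670 nm. […] The four-parameter logistic top was constrained to Ko143; ≥3 experiments in duplicate.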
On the technique in general: In flow cytometry, cells or beads pass a laser one at a time.

Data set [2] concerns the target T1, Multidrug resistance-associated protein 1. The conditions noted are these: h69ar, 72 h, 10 µM.
Data set [3] can be described thus: Cytotoxicity against human H69AR cells overexpressing MRP1 assessed as growth inhibition after 72 hrs by MTT assay. Type of data set: cell-based. Summed up: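 H69 AR cells, about 20,000 per well, exposed 72 h at 37 °C in humidified CO2 to test compound diluted in culture medium (100 nM to 100 µM solutions, 20 µL added to 180 µL cells). Then MTT (5 mg/mL, 20 µL) for 1 h, formazan taken up in DMSO, absorbance 570 nm minus 690 nm. Plain medium set 100% viability, 10% DMSO 0%. GI50 from variable-slope nonlinear fit; ≥3 independent experiments in duplicate.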
A general note: Formazan colour is commonly taken as a measure of viable cells.

Data set [4] addresses T1, Multidrug resistance-associated protein 1. The conditions noted are these: h69ar, 72 h, 1 µM.
Data set [5] is described as follows: Cytotoxicity against human H69AR cells overexpressing MRP1 assessed as reduction in cell viability at 10 uM after 72 hrs by MTT assay. The conditions noted are these: h69ar, 72 h, 10 µM. Format: cell-based. Summed up:
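H69 AR cells, about 20,000 per well, 72 h at 37 °C in humidified CO2 with compound at 10 µM. MTT (5 mg/mL, 20 µL) added for 1 h, then DMSO solubilization and absorbance 570 nm with 690 nm background. Viability scaled between plain medium (100%) and 10% DMSO (0%). ≥3 independent experiments in duplicate.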

For data set [6], the target named is T1, Multidrug resistance-associated protein 1. In words: Inhibition of MRP1 in human H69AR cells incubated for 20 mins measured every 60 seconds by calcein-AM accumulation assay.
Data set [7] has the same target. In words: Inhibition of MRP1 in human H69AR cells assessed as daunorubicin accumulation preincubated for 15 mins measured after 180 mins by flow cytometry. Type of data set: cell-based. The method, boiled down:
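H69 AR cells, about 60,000 per well in culture medium. Preincubated 15 min with compound diluted in unsupplemented medium, then daunorubicin added (20 µL of 30 µM solution). Held 180 min at 37 °C, 5% CO2, protected from light, to reach steady state. Cells resuspended; flow cytometry with 488 nm excitation, FL3 ≥670 nm. IC50 from four-parameter logistic with variable Hill slope; ≥3 independent experiments in duplicate.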

In data set [8] the target is T3, Broad substrate specificity ATP-binding cassette transporter ABCG2 (Homo sapiens, UniProt Q9UNQ0).
T3 sequence (Q9UNQ0 whole entry): T2 sequence (Q9UNQ0 whole entry)
In words: Inhibition of BCRP (unknown origin) expressed in MDCK2 cells assessed as pheophorbide A accumulation preincubated for 20 mins measured after 120 mins by flow cytometry. Format: cell-based, MDCK-II. The method, boiled down: as §1

Data set [9] concerns the target T1, Multidrug resistance-associated protein 1. In words: Inhibition of MRP1 in daunorubicin resistant human H69AR cells assessed as potentiation of daunorubicin-induced growth inhibition at 1 to 10 uM after 72 hrs by MTT assay relative to control. Format: cell-based.

T1 sequence (P33527 whole entry): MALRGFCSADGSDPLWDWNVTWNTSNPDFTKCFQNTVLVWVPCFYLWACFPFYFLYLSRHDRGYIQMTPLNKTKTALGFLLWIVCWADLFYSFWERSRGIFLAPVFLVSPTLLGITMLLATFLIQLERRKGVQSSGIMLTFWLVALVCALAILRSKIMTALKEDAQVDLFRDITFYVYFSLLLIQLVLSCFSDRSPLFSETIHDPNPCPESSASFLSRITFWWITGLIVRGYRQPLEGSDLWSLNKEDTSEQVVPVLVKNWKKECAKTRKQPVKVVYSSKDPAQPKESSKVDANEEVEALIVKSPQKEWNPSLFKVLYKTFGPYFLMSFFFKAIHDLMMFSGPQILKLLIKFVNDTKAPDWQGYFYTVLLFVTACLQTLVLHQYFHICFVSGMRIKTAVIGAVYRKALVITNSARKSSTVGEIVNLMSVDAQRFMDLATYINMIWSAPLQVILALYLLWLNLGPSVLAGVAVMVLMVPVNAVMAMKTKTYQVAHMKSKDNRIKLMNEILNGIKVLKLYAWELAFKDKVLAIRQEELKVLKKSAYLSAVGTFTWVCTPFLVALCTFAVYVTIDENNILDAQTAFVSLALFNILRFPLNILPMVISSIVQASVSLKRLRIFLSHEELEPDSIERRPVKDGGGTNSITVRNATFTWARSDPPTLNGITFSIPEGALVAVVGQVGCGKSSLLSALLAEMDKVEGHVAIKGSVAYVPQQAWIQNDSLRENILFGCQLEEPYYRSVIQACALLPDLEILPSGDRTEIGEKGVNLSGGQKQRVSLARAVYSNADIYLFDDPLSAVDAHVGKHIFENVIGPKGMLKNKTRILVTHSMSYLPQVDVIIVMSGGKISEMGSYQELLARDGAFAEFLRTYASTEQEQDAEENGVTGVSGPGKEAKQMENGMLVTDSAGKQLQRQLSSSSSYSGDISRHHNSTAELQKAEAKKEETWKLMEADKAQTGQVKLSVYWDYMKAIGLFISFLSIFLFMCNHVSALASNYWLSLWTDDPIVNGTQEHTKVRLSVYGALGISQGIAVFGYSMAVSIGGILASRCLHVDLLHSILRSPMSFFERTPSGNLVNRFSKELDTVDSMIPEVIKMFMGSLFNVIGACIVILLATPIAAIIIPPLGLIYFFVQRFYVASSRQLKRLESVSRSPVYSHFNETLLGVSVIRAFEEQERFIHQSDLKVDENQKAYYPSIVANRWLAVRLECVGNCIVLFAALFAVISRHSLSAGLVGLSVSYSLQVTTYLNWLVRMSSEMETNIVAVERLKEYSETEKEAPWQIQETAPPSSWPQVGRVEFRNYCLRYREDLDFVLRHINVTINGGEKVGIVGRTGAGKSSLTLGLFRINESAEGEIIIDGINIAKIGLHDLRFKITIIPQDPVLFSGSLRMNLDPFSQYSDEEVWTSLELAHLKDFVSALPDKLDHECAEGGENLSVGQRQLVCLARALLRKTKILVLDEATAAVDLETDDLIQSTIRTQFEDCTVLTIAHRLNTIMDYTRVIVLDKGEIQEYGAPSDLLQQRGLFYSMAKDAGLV

`N#Cc1c2n(c3c(N4CCNCC4)ncnc13)CCCC2`: in the data set listed under Homo sapiens, the inhibition is greater than 25%. Moreover, the GI50 was found to be 2.48 µM in data set [1], 1.83 µM in [2] and 2.94 µM in [4]. Besides, the inhibition at 2 h, 10 µM on BCRP (ABCG2) is greater than 25%. Besides, the GI50 at 72 h in data set [3] worked out at 60.6 µM. Further, the Activity entry in data set [5] is “Non-toxic”. For the same compound, the pIC50 was 4.56 in [6] and 4.97 in [7].

Regarding `N#Cc1c2n(c3c(NCCCc4ccccc4)ncnc13)CCCC2`, in the data set listed under Homo sapiens, the inhibition was greater than 25%. The GI50 in data set [1] came to 0.751 µM; in data set [2], 0.45 µM; in [4] it was 2.41 µM. Also, the inhibition at 2 h, 10 µM on BCRP (ABCG2) was greater than 25%. Further, the concentration for 50% growth inhibition (GI50) at 72 h in [3] came out at 132 µM. For the same compound, the Activity entry in [5] is “Non-toxic”. Further, the negative-log IC50 (pIC50) is 5.60 in data set [6], 5.55 in data set [7] and 5.22 in data set [8].

Take `N#Cc1cn(C2CC2)c2c(N3CCN(CCc4ccccc4)CC3)ncnc12`: the “fold change (FC)” value in data set [9] stood at 10. The inhibition in the data set filed under Homo sapiens was greater than 25%. Further, at BCRP (ABCG2), the inhibition at 2 h, 10 µM is less than 25%. Besides, the concentration for 50% growth inhibition (GI50) at 72 h in data set [3] is 36 µM. Moreover, the Activity result in [5] is “Non-toxic”. Besides, the negative logarithm of the IC50 (pIC50) in data set [6] is 6.61; in data set [7], 6.70.
